Measurements published in ChEMBL document CHEMBL2434917, “Synthesis and anticancer activity of some novel 2-phenazinamine derivatives” (Eur J Med Chem, 2013).

Columns and labels:
HepG2 [1] = test: Cytotoxicity against human HepG2 cells after 48 hrs by MTT assay; type: functional, cell-based; conditions: HepG2, 48 h
Outline: (§1)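 Cells were kept in RPMI-1640 with 10% FBS, streptomycin and penicillin at 37 °C under 5% CO2. They were seeded at 5000/well and left 24 h, then exposed 48 h to compound (DMSO stock diluted in medium, DMSO ≤0.2%) at final 0.16, 0.63, 2.5, 10, 40 and 160 μM. MTT was added (10% v/v of 5 mg/ml) for 4 h, formazan was dissolved in DMSO and A490 read. IC50 came from the viability-versus-dose plot against control, with three repeats.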

MGC-803 = test: Cytotoxicity against human MGC803 cells after 48 hrs by MTT assay; type: functional, cell-based; conditions: MGC-803, 48 h; outline: as §1
HCT-116 = test: Cytotoxicity against human HCT116 cells after 48 hrs by MTT assay; type: functional, cell-based; conditions: HCT-116, 48 h; outline: as §1
K562 [2] = test: Cytotoxicity against human K562 cells after 48 hrs by MTT assay; type: functional, cell-based; conditions: K562, 48 h; outline: as §1
HEK-293T = test: Cytotoxicity against human 293T cells after 48 hrs by MTT assay; type: cell-based; outline: as §1
MCF7 [3] = test: Cytotoxicity against human MCF7 cells after 48 hrs by MTT assay; type: functional, cell-based; conditions: MCF7, 48 h; outline: as §1
HepG2 [4] = test: Induction apoptosis in human HepG2 cells assessed as late apoptosis or necrosis cells level at 50 uM after 24 hrs using Annexin V-FITC and propidium iodide staining by flow cytometry analysis (reference value: 5.7%); type: functional
HepG2 [5] = test: Ratio of cisplatin IC50 to compound IC50 for human HepG2 cells; type: functional
K562 [6] = test: Ratio of cisplatin IC50 to compound IC50 for human K562 cells; type: functional
HepG2 [7] = test: Induction apoptosis in human HepG2 cells assessed as apoptotic cells level at 50 uM after 24 hrs using Annexin V-FITC and propidium iodide staining by flow cytometry analysis (reference value: 8.3%); type: functional
MCF7 [8] = test: Ratio of cisplatin IC50 to compound IC50 for human MCF7 cells; type: functional

Row | Structure (SMILES) | IC50 (HepG2 [1]) [µM] | IC50 (MGC-803) [µM] | IC50 (HCT-116) [µM] | IC50 (K562 [2]) [µM] | IC50 (HEK-293T) [µM] | IC50 (MCF7 [3]) [µM] | Activity (HepG2 [4]) [%] | Ratio IC50 (HepG2 [5]) | Ratio IC50 (K562 [6]) | Activity (HepG2 [7]) [%] | Ratio IC50 (MCF7 [8])
1 | O=C(Nc1ccc2nc3ccccc3nc2c1)c1cccc2ccccc12 | 44.2 | 87.9 | 131 | 61.2 | > 160 | 30.1 | – | – | – | – | –
2 | O=C(Nc1ccc2nc3ccccc3nc2c1)c1ccccc1Cl | 16.5 | > 160 | 91.9 | 33.4 | > 160 | > 160 | 20.5 | 1.1 | 1.7 | 36.1 | –
3 | O=C(Nc1ccc2nc3ccccc3nc2c1)C1CCCCC1 | > 160 | 67.1 | > 160 | 78.9 | > 160 | 137 | – | – | – | – | –
4 | O=C(Nc1ccc2nc3ccccc3nc2c1)c1cccs1 | > 160 | > 160 | 68.1 | > 160 | > 160 | > 160 | – | – | – | – | –
5 | COc1ccc(C(=O)Nc2ccc3nc4ccccc4nc3c2)cc1 | > 160 | 50.1 | > 160 | > 160 | > 160 | > 160 | – | – | – | – | –
6 | CN(C)C(=O)Nc1ccc2nc3ccccc3nc2c1 | > 160 | – | 144 | – | > 160 | 35.1 | – | – | – | – | –
7 | O=C(Nc1ccc2nc3ccccc3nc2c1)c1cccc(Cl)c1 | > 160 | > 160 | > 160 | > 160 | > 160 | > 160 | – | – | – | – | –
8 | O=S(=O)(Nc1ccc2nc3ccccc3nc2c1)c1ccccc1 | > 160 | > 160 | > 160 | > 160 | > 160 | > 160 | – | – | – | – | –
9 | Cc1ccc(C(=O)Nc2ccc3nc4ccccc4nc3c2)cc1 | > 160 | > 160 | > 160 | > 160 | > 160 | > 160 | – | – | – | – | –
10 | CCOC(=O)Nc1ccc2nc3ccccc3nc2c1 | 15.2 | > 160 | > 160 | > 160 | > 160 | 46.1 | – | 1.2 | – | – | –
11 | O=C(Nc1ccc2nc3ccccc3nc2c1)c1ccco1 | 52.2 | – | 86.6 | – | > 160 | 28.8 | – | – | – | – | –
12 | Cc1cccc(C(=O)Nc2ccc3nc4ccccc4nc3c2)c1 | 16.7 | 89 | > 160 | > 160 | 56.2 | > 160 | – | 1.1 | – | – | –
13 | O=C(CCCl)Nc1ccc2nc3ccccc3nc2c1 | > 160 | 59.5 | 141 | 74.5 | > 160 | 37.6 | – | – | – | – | –
14 | CCCC(=O)Nc1ccc2nc3ccccc3nc2c1 | > 160 | 43.5 | 62.3 | > 160 | 110 | 68.8 | – | – | – | – | –
15 | Cc1ccccc1C(=O)Nc1ccc2nc3ccccc3nc2c1 | > 160 | 27.2 | > 160 | > 160 | > 160 | 11.6 | – | – | – | – | 2.4
16 | O=C(CCC1CCCC1)Nc1ccc2nc3ccccc3nc2c1 | > 160 | 122 | > 160 | 157 | > 160 | > 160 | – | – | – | – | –
17 | O=C(Nc1ccc2nc3ccccc3nc2c1)c1ccccc1 | > 160 | > 160 | 28.2 | > 160 | > 160 | > 160 | – | – | – | – | –
18 | CC(=O)Nc1ccc2nc3ccccc3nc2c1 | > 160 | 93.1 | > 160 | 49.2 | > 160 | 82.6 | – | – | 1.1 | – | –
19 | O=C(Cc1cccs1)Nc1ccc2nc3ccccc3nc2c1 | > 160 | – | 95.6 | – | > 160 | > 160 | – | – | – | – | –
20 | O=C(Cc1ccccc1)Nc1ccc2nc3ccccc3nc2c1 | > 160 | > 160 | > 160 | > 160 | > 160 | > 160 | – | – | – | – | –
21 | CCC(=O)Nc1ccc2nc3ccccc3nc2c1 | > 160 | 63.9 | 18.9 | 57.7 | > 160 | 40.7 | – | – | – | – | –
